Common to all, as to assay type: functional
Assay [1] concerns Trypanosoma brucei. Nature of the assay: Trypanocidal activity against Trypanosoma brucei, exposure of parasites to compound prior to injection into mice at 10 e-5 M concentration in dark conditions. In outline:
(§1)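 T. brucei EATRO 110 was separated from blood on DEAE-cellulose and washed in Tris-saline-glucose (TSG). Parasites at 5×10^6/mL in TSG were gently rotated 10 min with drug at the final concentration, kept dark under a red safelight until injection. Swiss mice, five per group, received 5×10^5 parasites ip in 0.1 mL. Read-out was mean days survival ±SD over 30 days, against untreated-parasite controls.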

Assay [2] relates to Trypanosoma brucei. Kind of assay: Compound is evaluated for trypanocidal activity against Trypanosoma brucei, by exposing the parasites directly to compound prior to injection to mice at 10 e-7 M concentration in dark. The method, boiled down: as §1
Assay [3] has as its system Trypanosoma brucei. Kind of assay: Trypanocidal activity against Trypanosoma brucei, exposure of parasites to compound prior to injection into mice at 10 e-6 M concentration in dark conditions. In outline:
as §1

Assay [4] relates to Trypanosoma brucei. Nature of the assay: Trypanocidal activity against Trypanosoma brucei, exposure of parasites to compound prior to injection into mice at 10 e-5 M concentration in presence of light. Set-up: unit: days. In outline:
(§2)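 DEAE-purified T. brucei EATRO 110 at 5×10^6/mL in TSG was mixed with drug at the final concentration by gentle rotation for 10 min. Samples were light-activated for 10 min under a 30W fluorescent lamp 4 cm above. 5×10^5 treated parasites in 0.1 mL were injected ip into Swiss mice, five per group. Survival was scored daily for 30 days and reported as mean days ±SD, with untreated controls.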

Assay [5] relates to Trypanosoma brucei. Kind of assay: Compound is evaluated for trypanocidal activity against Trypanosoma brucei, by exposing the parasites directly to compound prior to injection to mice at 10 e-6 M concentration (pre) in presence of light. In outline:
(§3)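 Compound was irradiated 1 h before contact with T. brucei EATRO 110 (5×10^6/mL in TSG, final drug concentration). After 10 min gentle rotation, the mixture was irradiated again for 10 min under a 30W fluorescent lamp at 4 cm. 5×10^5 parasites in 0.1 mL were given ip to five Swiss mice per group. Read-out was mean days survival ±SD over 30 days, with untreated controls.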

Assay [6] relates to Trypanosoma brucei. Kind of assay: Compound is evaluated for trypanocidal activity against Trypanosoma brucei, by exposing the parasites directly to compound prior to injection to mice at 10 e-7 M concentration in dark conditions. More on the design: unit: days. In outline: as §1
The subject of assay [7] is Trypanosoma brucei. Nature of the assay: Trypanocidal activity against Trypanosoma brucei, exposure of parasites to compound prior to injection into mice at 10 e-4 M concentration in dark conditions. The method, boiled down: as §1
Assay [8] deals with Trypanosoma brucei. Kind of assay: Trypanocidal activity against Trypanosoma brucei, exposure of parasites to compound prior to injection into mice at 10 e-4 M concentration in presence of light. Set-up: unit: days. In outline: as §2
Assay [9] has as its system Trypanosoma brucei. Kind of assay: Compound is evaluated for trypanocidal activity against Trypanosoma brucei, by exposing the parasites directly to compound prior to injection to mice at 10 e-5 M concentration (pre) in dark conditions. In outline: (§4)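 Drug was preirradiated 1 h with visible light, then added at the final concentration to T. brucei EATRO 110 (5×10^6/mL in TSG) and rotated 10 min. The parasites were then kept dark with a red safelight. Swiss mice, five per group, were injected ip with 0.1 mL holding 5×10^5 parasites. Mean days survival ±SD was scored over 30 days against untreated-parasite controls.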

Assay [10] deals with Trypanosoma brucei. Kind of assay: Trypanocidal activity against Trypanosoma brucei, exposur of parasites to compound prior to injection into mice at 10 e-6 M concentration in presence of light. More on the design: unit: days. In outline: as §2
For assay [11], the system named is Trypanosoma brucei. Nature of the assay: Compound is evaluated for trypanocidal activity against Trypanosoma brucei, by exposing the parasites directly to compound prior to injection to mice at 10 e-7 M concentration in presence of light. More on the design: unit: days. In outline: as §2
For assay [12], the system named is Trypanosoma brucei. Nature of the assay: Compound is evaluated for trypanocidal activity against Trypanosoma brucei, by exposing the parasites directly to compound prior to injection to mice at 10 e-5 M concentration (pre) in presence of light. In outline: as §3
Assay [13] has as its system Trypanosoma brucei. Kind of assay: Compound is evaluated for trypanocidal activity against Trypanosoma brucei, by exposing the parasites directly to compound prior to injection to mice at 10 E-4 M concentration in presence of light. In outline: as §2
Assay [14] relates to Trypanosoma brucei. Nature of the assay: Compound is evaluated for trypanocidal activity against Trypanosoma brucei, by exposing the parasites directly to compound prior to injection to mice at 10 E-5 M concentration in presence of light. The method, boiled down: as §2
Assay [15] concerns Trypanosoma brucei. Nature of the assay: Compound is evaluated for trypanocidal activity against Trypanosoma brucei, by exposing the parasites directly to compound prior to injection to mice at 10 E-5 M concentration in dark conditions. In outline:
as §1

Assay [16] relates to Trypanosoma brucei. Kind of assay: Compound is evaluated for trypanocidal activity against Trypanosoma brucei, by exposing the parasites directly to compound prior to injection to mice at 10 E-6 M concentration in presence of light. The method, boiled down:
as §2

In assay [17] the test system is Trypanosoma brucei. Kind of assay: Compound is evaluated for trypanocidal activity against Trypanosoma brucei, by exposing the parasites directly to compound prior to injection to mice at 10 E-4 M concentration in dark conditions. The method, boiled down: as §1
Assay [18] deals with Trypanosoma brucei. Nature of the assay: Compound is evaluated for trypanocidal activity against Trypanosoma brucei, by exposing the parasites directly to compound prior to injection to mice at 10 E-6 M concentration in dark conditions. In outline:
as §1

Assay [19] concerns Trypanosoma brucei. Kind of assay: Compound is evaluated for trypanocidal activity against Trypanosoma brucei, by exposing the parasites directly to compound prior to injection to mice at 10 e-6 M concentration (pre) in dark conditions. In outline:
as §4

The test system of assay [20] is Trypanosoma brucei. Kind of assay: Compound is evaluated for trypanocidal activity against Trypanosoma brucei, by exposing the parasites directly to compound prior to injection to mice at 10 e-5 M concentration in presence of light. In outline:
as §2

The test system of assay [21] is Trypanosoma brucei. Nature of the assay: Compound is evaluated for trypanocidal activity against Trypanosoma brucei, by exposing the parasites directly to compound prior to injection to mice at 10 E-5 M concentration (pre) in dark conditions. In outline: as §4
Assay [22] concerns Trypanosoma brucei. Nature of the assay: Compound is evaluated for trypanocidal activity against Trypanosoma brucei, by exposing the parasites directly to compound prior to injection to mice at 10 E-5 M concentration (pre) in presence of light. The method, boiled down: as §3
For assay [23], the system named is Trypanosoma brucei. Kind of assay: Compound is evaluated for trypanocidal activity against Trypanosoma brucei, by exposing the parasites directly to compound prior to injection to mice at 10 E-6 M concentration (pre) in presence of light. The method, boiled down: as §3
In assay [24] the test system is Trypanosoma brucei. Kind of assay: Compound is evaluated for trypanocidal activity against Trypanosoma brucei, by exposing the parasites directly to compound prior to injection to mice at 10 E-5 M concentration in presence of lightin. The method, boiled down: as §2
The test system of assay [25] is Trypanosoma brucei. Kind of assay: Compound is evaluated for trypanocidal activity against Trypanosoma brucei, by exposing the parasites directly to compound prior to injection to mice at 10 E-7 M concentration in dark conditions. In outline:
as §1

Assay [26] deals with Trypanosoma brucei. Nature of the assay: Compound is evaluated for trypanocidal activity against Trypanosoma brucei, by exposing the parasites directly to compound prior to injection to mice at 10 E-7 M concentration in presence of light. In outline: as §2
The subject of assay [27] is Trypanosoma brucei. Nature of the assay: Compound is evaluated for trypanocidal activity against Trypanosoma brucei, by exposing the parasites directly to compound prior to injection to mice at 10 E-6 M concentration (pre) in dark conditions. The method, boiled down: as §4

Each structure is given as a SMILES string.

For the molecule `N=C(N)c1ccc(/N=N/Nc2ccc(C(=N)N)cc2)cc1` [DIMINAZENE], the Activity in [1] is recorded as 19.2; in assay [2], 5; in assay [3], 10.8.

Turning to `[N-]=[N+]=Nc1ccc2cc3ccc(N)cc3nc2c1`, the Activity is on record as 12.7 in assay [4]; 5.5 in assay [1]; 5.7 in [6]; 4.6 in [3]; 30 in [8]; 5.2 in [9]. The Activity was determined as 11.2 in assay [10], 5.9 in [11] and 5.2 in assay [12]. Besides, in [5], the “Mean survival of mice (days)” value was determined as 5.4. Further, in [7], the “Mean survival time of infected mice (days)” value (shortened to “Mean survival time”) is 8.3.

`Nc1cccc2nc3ccccc3c(N)c12`: the Activity stood at 30 in assay [13]; 5.6 in assay [14]; 4.6 in assay [15]; 4.6 in assay [16]; 30 in assay [17]; 5.4 in assay [18].

Turning to `C[n+]1c2ccccc2cc2ccc(N=[N+]=[N-])cc21.[Cl-]`, the Activity in assay [4] came out at 30; in assay [1], 6.6; in [19] it was 4.7; in assay [3], 5.4; in [8] it was 30; in [9], 4.4. Besides, the Activity in assay [10] was found to be 8.6; in assay [12], 5.8. Further, the “Mean survival of mice (days)” value in [5] was found to be 5. The “Mean survival time” value in assay [7] is on record as 30.

For the molecule `C[n+]1c2ccccc2cc2ccc(N)cc21.[Cl-]`, the “Mean survival of mice (days)” value in [5] stood at 15.5. Besides, the Activity in [1] is given as 14.2; in assay [6] it was 4.6; in assay [20], 30; in assay [3], 6.9; in assay [10] it was 30; in [11] it was 12.4. The “Mean survival time” value in [7] was 30.

For `Nc1ccc2cc3ccccc3nc2c1`, the Activity in assay [13] is listed as 30; in [14], 30; in assay [15], 6.6; in assay [16], 5.7; in assay [21] it was 6.7; in assay [22] it was 30. Besides, the Activity in assay [17] turned out to be 6.9; in assay [18] it was 4.9.

On to `Nc1ccc2cc3ccc(N)cc3nc2c1` [PROFLAVINE], for which the Activity in assay [13] came to 30; in assay [23] it was 20.6; in [24] it was 30; in assay [15] it was 12; in [16], 30; in assay [25] it was 6.3. Also, the Activity in [26] turned out to be 8.1; in assay [27], 7.2; in assay [17], 30; in assay [18] it was 5.5.

For the origin of these results see ChEMBL document CHEMBL1122685, “Identification of an acridine photoaffinity probe for trypanocidal action” (1984).
